# Experimental data: ChEMBL document CHEMBL4819122, “Novel 4-(piperazin-1-yl)quinolin-2(1H)-one bearing thiazoles with antiproliferative activity through VEGFR-2-TK inhibition” (Bioorg Med Chem, 2021)
# Legend:
# SN12C = assay: Cytotoxicity against human SN12C assessed as growth inhibition at 10 uM by NCI protocol relative to control; type: functional; settings: read-out: GI
# Outline: (§1)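 Run by the NCI under its standard protocol: one dose of 10 μM against a sixty-line panel from nine human tumour tissues. Result given as percent growth inhibition of treated cells relative to untreated cells.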
# TK-10 = assay: Cytotoxicity against human TK-10 assessed as growth inhibition at 10 uM by NCI protocol relative to control; type: functional; settings: read-out: GI; outline: as §1
# SNB-75 = assay: Cytotoxicity against human SNB-75 assessed as growth inhibition at 10 uM by NCI protocol relative to control; type: functional; settings: read-out: GI; outline: as §1
# HCT-15 = assay: Cytotoxicity against human HCT-15 assessed as growth inhibition at 10 uM by NCI protocol relative to control; type: functional; settings: read-out: GI
# Outline: (§2)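 Run by NCI as a single-dose screen at 10 μM across the sixty-cell-line panel, which covers nine human tumour tissue types. The read-out is percent growth inhibition of treated cells relative to untreated cells.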
# NCI-H226 = assay: Cytotoxicity against human NCI-H226 assessed as growth inhibition at 10 uM by NCI protocol relative to control; type: functional; settings: read-out: GI; outline: as §2
# A498 = assay: Cytotoxicity against human A498 assessed as growth inhibition at 10 uM by NCI protocol relative to control; type: functional; settings: read-out: GI; outline: as §2
# RXF 393 = assay: Cytotoxicity against human RXF 393 assessed as growth inhibition at 10 uM by NCI protocol relative to control; type: functional; settings: read-out: GI; outline: as §2
# HCC 2998 = assay: Cytotoxicity against human HCC-2998 assessed as growth inhibition at 10 uM by NCI protocol relative to control; type: functional; settings: read-out: GI; outline: as §2
# SK-MEL-2 = assay: Cytotoxicity against human SK-MEL-2 assessed as growth inhibition at 10 uM by NCI protocol relative to control; type: functional; settings: read-out: GI; outline: as §2
# MDA-MB-468 = assay: Cytotoxicity against human MDA-MB-468 assessed as growth inhibition at 10 uM by NCI protocol relative to control; type: functional; settings: read-out: GI; outline: as §2
# SF-268 = assay: Cytotoxicity against human SF-268 assessed as growth inhibition at 10 uM by NCI protocol relative to control; type: functional; settings: read-out: GI; outline: as §2
# HOP-92 = assay: Cytotoxicity against human HOP-92 assessed as growth inhibition at 10 uM by NCI protocol relative to control; type: functional; settings: read-out: GI; outline: as §2
# SK-MEL-28 = assay: Cytotoxicity against human SK-MEL-28 assessed as growth inhibition at 10 uM by NCI protocol relative to control; type: functional; settings: read-out: GI; outline: as §2
# COLO 205 = assay: Cytotoxicity against human COLO 205 assessed as growth inhibition at 10 uM by NCI protocol relative to control; type: functional; settings: read-out: GI; outline: as §2
# NCI-H522 = assay: Cytotoxicity against human NCI-H522 assessed as growth inhibition at 10 uM by NCI protocol relative to control; type: functional; settings: read-out: GI; outline: as §2
# SK-MEL-5 = assay: Cytotoxicity against human SK-MEL-5 assessed as growth inhibition at 10 uM by NCI protocol relative to control; type: functional; settings: read-out: GI; outline: as §2
# IGROV-1 = assay: Cytotoxicity against human IGROVI assessed as growth inhibition at 10 uM by NCI protocol relative to control; type: functional; settings: read-out: GI; outline: as §2
# SF-295 = assay: Cytotoxicity against human SF-295 assessed as growth inhibition at 10 uM by NCI protocol relative to control; type: functional; settings: read-out: GI; outline: as §2
# DU-145 = assay: Cytotoxicity against human DU-145 assessed as growth inhibition at 10 uM by NCI protocol relative to control; type: functional; settings: read-out: GI; outline: as §2
# BT-549 = assay: Cytotoxicity against human BT-549 assessed as growth inhibition at 10 uM by NCI protocol relative to control; type: functional; settings: read-out: GI; outline: as §2
# 786-0 = assay: Cytotoxicity against human 786-0 assessed as growth inhibition at 10 uM by NCI protocol relative to control; type: functional; settings: read-out: GI; outline: as §2
# SR = assay: Cytotoxicity against human SR assessed as growth inhibition at 10 uM by NCI protocol relative to control; type: functional; settings: read-out: GI; outline: as §1
# U-251 = assay: Cytotoxicity against human U251 assessed as growth inhibition at 10 uM by NCI protocol relative to control; type: functional; settings: read-out: GI; outline: as §1
# HT-29 = assay: Cytotoxicity against human HT29 assessed as growth inhibition at 10 uM by NCI protocol relative to control; type: functional; settings: read-out: GI; outline: as §2
# NCI-H322M = assay: Cytotoxicity against human NCI-H322M assessed as growth inhibition at 10 uM by NCI protocol relative to control; type: functional; settings: read-out: GI; outline: as §2
# SK-OV-3 = assay: Cytotoxicity against human SK-OV-3 assessed as growth inhibition at 10 uM by NCI protocol relative to control; type: functional; settings: read-out: GI; outline: as §2
# T47D [1] = assay: Cytotoxicity against human T47D cells assessed as reduction in cell viability after 3 hrs by MTT assay
# HL-60 = assay: Cytotoxicity against human HL60 assessed as growth inhibition at 10 uM by NCI protocol relative to control; type: functional; settings: read-out: GI; outline: as §2
# UACC-257 = assay: Cytotoxicity against human UACC-257 assessed as growth inhibition at 10 uM by NCI protocol relative to control; type: functional; settings: read-out: GI; outline: as §1
# A549 = assay: Cytotoxicity against human A549 assessed as growth inhibition at 10 uM by NCI protocol relative to control; type: functional; settings: read-out: GI; outline: as §2
# T47D [2] = assay: Cytotoxicity against human T-47D assessed as growth inhibition at 10 uM by NCI protocol relative to control; type: functional; settings: read-out: GI; outline: as §1
# NCI-H460 = assay: Cytotoxicity against human NCI-H460 assessed as growth inhibition at 10 uM by NCI protocol relative to control; type: functional; settings: read-out: GI; outline: as §2
# EKVX = assay: Cytotoxicity against human EKVX assessed as growth inhibition at 10 uM by NCI protocol relative to control; type: functional; settings: read-out: GI; outline: as §2
# NCI-H23 = assay: Cytotoxicity against human NCI-H23 assessed as growth inhibition at 10 uM by NCI protocol relative to control; type: functional; settings: read-out: GI; outline: as §2
# UO-31 = assay: Cytotoxicity against human UO31 assessed as growth inhibition at 10 uM by NCI protocol relative to control; type: functional; settings: read-out: GI; outline: as §1
# NCI/ADR-RES = assay: Cytotoxicity against human NCl/ADR-RES assessed as growth inhibition at 10 uM by NCI protocol relative to control; type: functional; settings: read-out: GI; outline: as §2
# CAKI-1 = assay: Cytotoxicity against human Caki1 assessed as growth inhibition at 10 uM by NCI protocol relative to control; type: functional; settings: read-out: GI; outline: as §2
# M14 = assay: Cytotoxicity against human M14 assessed as growth inhibition at 10 uM by NCI protocol relative to control; type: functional; settings: read-out: GI; outline: as §2
# KM12 = assay: Cytotoxicity against human KM12 assessed as growth inhibition at 10 uM by NCI protocol relative to control; type: functional; settings: read-out: GI; outline: as §2
# LOX IMVI = assay: Cytotoxicity against human LOX IMVI assessed as growth inhibition at 10 uM by NCI protocol relative to control; type: functional; settings: read-out: GI; outline: as §2
# Malme-3M = assay: Cytotoxicity against human MALME-3M assessed as growth inhibition at 10 uM by NCI protocol relative to control; type: functional; settings: read-out: GI; outline: as §2
# PC-3 = assay: Cytotoxicity against human PC3 assessed as growth inhibition at 10 uM by NCI protocol relative to control; type: functional; settings: read-out: GI; outline: as §2
# K562 = assay: Cytotoxicity against human K-562 assessed as growth inhibition at 10 uM by NCI protocol relative to control; type: functional; settings: read-out: GI; outline: as §2
smiles,measurement,setting,value
Cc1ccc(-c2csc(NC(=O)CN3CCN(c4cc(=O)[nH]c5ccc(F)cc45)CC3)n2)cc1,inhibition of growth at 10 µM,SN12C,45.1%
same,inhibition of growth at 10 µM,TK-10,46.3%
same,inhibition of growth at 10 µM,SNB-75,32.6%
same,inhibition of growth at 10 µM,HCT-15,37.1%
same,inhibition of growth at 10 µM,NCI-H226,11.7%
same,inhibition of growth at 10 µM,A498,56.6%
same,inhibition of growth at 10 µM,RXF 393,27%
same,inhibition of growth at 10 µM,HCC 2998,34.1%
same,inhibition of growth at 10 µM,SK-MEL-2,10.2%
same,inhibition of growth at 10 µM,MDA-MB-468,41.5%
same,inhibition of growth at 10 µM,SF-268,14.5%
same,inhibition of growth at 10 µM,HOP-92,39.7%
same,inhibition of growth at 10 µM,SK-MEL-28,17.8%
same,inhibition of growth at 10 µM,COLO 205,10.7%
same,inhibition of growth at 10 µM,NCI-H522,22.3%
same,inhibition of growth at 10 µM,SK-MEL-5,44%
same,inhibition of growth at 10 µM,IGROV-1,52.6%
same,inhibition of growth at 10 µM,SF-295,20.3%
same,inhibition of growth at 10 µM,DU-145,47.4%
same,inhibition of growth at 10 µM,BT-549,21.5%
same,inhibition of growth at 10 µM,786-0,25.6%
same,inhibition of growth at 10 µM,SR,47.5%
same,inhibition of growth at 10 µM,U-251,44.4%
same,inhibition of growth at 10 µM,HT-29,21.5%
same,inhibition of growth at 10 µM,NCI-H322M,18.9%
same,inhibition of growth at 10 µM,SK-OV-3,11%
same,IC50,T47D [1],8.41 µM
same,inhibition of growth at 10 µM,HL-60,40.6%
same,inhibition of growth at 10 µM,UACC-257,37.5%
same,inhibition of growth at 10 µM,A549,43.7%
same,inhibition of growth at 10 µM,T47D [2],74.3%
same,inhibition of growth at 10 µM,NCI-H460,21.4%
same,inhibition of growth at 10 µM,EKVX,42.1%
same,inhibition of growth at 10 µM,NCI-H23,21.6%
same,inhibition of growth at 10 µM,UO-31,35.4%
same,inhibition of growth at 10 µM,NCI/ADR-RES,38.4%
same,inhibition of growth at 10 µM,CAKI-1,52.6%
same,inhibition of growth at 10 µM,M14,27.5%
same,inhibition of growth at 10 µM,KM12,13.3%
same,inhibition of growth at 10 µM,LOX IMVI,23.9%
same,inhibition of growth at 10 µM,Malme-3M,43.5%
same,inhibition of growth at 10 µM,PC-3,55.9%
same,inhibition of growth at 10 µM,K562,42.4%
